Data from ChEMBL document CHEMBL5096174, “The Natural Alkaloid Berberine Can Reduce the Number of Pseudomonas aeruginosa Tolerant Cells” (2021).
In brackets after ≈: the same amount, converted by molar mass. Activity calls are given as the source filed them.

Experiments:
Pseudomonas aeruginosa [1] = test: Bactericidal activity against wild type Pseudomonas aeruginosa K767 persisters assessed as reduction in CFU at 20 times MIC incubated for 24 hrs by planktonic persistance assay; format: functional
Procedure, shortened: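 Stationary-phase overnight LB cultures at 37 °C were exposed to tobramycin 20xMIC, alone or with berberine 80 µg/mL, for 24 h at 37 °C. At 0, 7 and 24 h, aliquots were PBS-washed, 10-fold diluted and plated on antibiotic-free CLED agar, and survivor CFUs were counted after 24 h at 37 °C. Mean of two biological replicates ± SD.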

Pseudomonas aeruginosa [2] = test: Bactericidal activity against Pseudomonas aeruginosa K1525 mexY mutant persisters assessed as reduction in CFU at 20 times MIC incubated for 24 hrs by planktonic persistance assay; format: functional
Procedure, shortened: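 Stationary-phase (overnight, LB, 37 °C) cultures exposed to tobramycin 20xMIC with or without berberine 80 µg/mL for 24 h at 37 °C. Aliquots taken before exposure and at 24 h, PBS-washed, serially 10-fold diluted and plated on antibiotic-free CLED agar. Surviving CFU counted after 24 h at 37 °C. Biological duplicate.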

Pseudomonas aeruginosa [3] = test: Bactericidal activity against Pseudomonas aeruginosa K1525 mexY mutant assessed as reduction in log increase in tolerant cells at 1000 times MIC measured after 24 hrs; format: functional
Procedure, shortened: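 Biofilms were grown overnight in LB in 35 mm dishes at 37 °C, then held 24 h at 37 °C in LB with tobramycin 1000xMIC, alone or with berberine 80 or 320 µg/mL. Biofilms were detached mechanically at T0 and T24, resuspended in PBS, 10-fold diluted and plated on CLED agar, and CFUs were counted after 24 h at 37 °C. Biological triplicates.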

Pseudomonas aeruginosa [4] = test: Antibacterial activity against Pseudomonas aeruginosa C61 assessed as log reduction of bacterial population measured after 24 hrs; format: functional
Procedure, shortened: (§1)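 Overnight LB cultures at 37 °C were exposed to tobramycin 20xMIC, alone or with berberine 80 µg/mL, for 24 h at 37 °C. Aliquots were PBS-washed, serially 10-fold diluted and plated on antibiotic-free CLED agar. CFUs were counted after 24 h at 37 °C, before exposure (T0) and at T24. Biological duplicates.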

Pseudomonas aeruginosa [5] = test: Antibacterial activity against wild type Pseudomonas aeruginosa K767 assessed as reduction in bacterial growth rate in presence of berberine; format: functional, organism-based
Procedure, shortened: (§2)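 Overnight LB cultures diluted to OD600 0.1 and shaken at 140 rpm, 37 °C, for 24 h with or without berberine 80 µg/mL. OD600 read at 2, 4, 6, 8 and 24 h. Biological triplicates.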

Pseudomonas aeruginosa [6] = test: Antibacterial activity against Pseudomonas aeruginosa K1525 mexY mutant assessed as reduction in bacterial growth rate in presence of berberine; format: functional, organism-based; procedure, shortened: as §2
Pseudomonas aeruginosa [7] = test: Antibacterial activity against Pseudomonas aeruginosa NC01 cystic fibrosis assessed as reduction in bacterial growth; format: functional
Pseudomonas aeruginosa [8] = test: Antibacterial activity against Pseudomonas aeruginosa NC01 cystic fibrosis assessed as tobramycin MIC in presence of berberine; format: functional
Procedure, shortened: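 Broth microdilution per CLSI guidelines, tobramycin MIC determined in presence of berberine 80 μg/mL; strains grown in LB. Combination considered synergistic when MIC with berberine was ≥4 times lower than tobramycin alone.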

Pseudomonas aeruginosa [9] = test: Antibacterial activity against Pseudomonas aeruginosa NC02 cystic fibrosis assessed as reduction in bacterial growth; format: functional
Pseudomonas aeruginosa [10] = test: Antibacterial activity against Pseudomonas aeruginosa NC02 cystic fibrosis assessed as tobramycin MIC in presence of berberine; format: functional
Procedure, shortened: (§3)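 Tobramycin MIC by CLSI broth microdilution in the presence of berberine 80 µg/mL.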

Pseudomonas aeruginosa [11] = test: Antibacterial activity against Pseudomonas aeruginosa NC04 cystic fibrosis assessed as reduction in bacterial growth; format: functional
Pseudomonas aeruginosa [12] = test: Antibacterial activity against Pseudomonas aeruginosa NC04 cystic fibrosis assessed as tobramycin MIC in presence of berberine; format: functional
Procedure, shortened: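 Broth microdilution per CLSI; tobramycin MIC determined with berberine present at 80 µg/mL. Synergy defined as MIC in presence of berberine ≥4 times lower than tobramycin alone.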

Pseudomonas aeruginosa [13] = test: Antibacterial activity against Pseudomonas aeruginosa NC06 cystic fibrosis assessed as reduction in bacterial growth; format: functional
Pseudomonas aeruginosa [14] = test: Antibacterial activity against Pseudomonas aeruginosa NC06 cystic fibrosis assessed as tobramycin MIC in presence of berberine; format: functional; procedure, shortened: as §3
Pseudomonas aeruginosa [15] = test: Antibacterial activity against Pseudomonas aeruginosa NC10 cystic fibrosis assessed as reduction in bacterial growth; format: functional
Pseudomonas aeruginosa [16] = test: Antibacterial activity against Pseudomonas aeruginosa NC10 cystic fibrosis assessed as tobramycin MIC in presence of berberine; format: functional; procedure, shortened: as §3
Pseudomonas aeruginosa [17] = test: Antibacterial activity against cystic fibrosis isolate Pseudomonas aeruginosa C25 assessed as fold reduction in MIC in presence of berberine by broth microdilution method; format: functional
Procedure, shortened: (§4)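 Tobramycin MIC was determined without and with berberine 80 µg/mL by CLSI broth microdilution. The combination was called synergistic when the MIC with berberine was ≥4 times lower than with tobramycin alone.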

Pseudomonas aeruginosa [18] = test: Antibacterial activity against clinical isolate Pseudomonas aeruginosa C54 assessed as fold reduction in MIC in presence of berberine by broth microdilution method; format: functional; procedure, shortened: as §4
Pseudomonas aeruginosa [19] = test: Antibacterial activity against clinical isolate Pseudomonas aeruginosa C59 assessed as fold reduction in MIC in presence of berberine by broth microdilution method; format: functional; procedure, shortened: as §4
Pseudomonas aeruginosa [20] = test: Antibacterial activity against clinical isolate Pseudomonas aeruginosa C84 assessed as fold reduction in MIC in presence of berberine by broth microdilution method; format: functional; procedure, shortened: as §4
Pseudomonas aeruginosa [21] = test: Antibacterial activity against cystic fibrosis isolate Pseudomonas aeruginosa AR48 assessed as fold reduction in MIC in presence of berberine by broth microdilution method; format: functional; procedure, shortened: as §4
Pseudomonas aeruginosa [22] = test: Antibacterial activity against cystic fibrosis isolate Pseudomonas aeruginosa NC06 assessed as fold reduction in MIC in presence of berberine by broth microdilution method; format: functional; procedure, shortened: as §4
Pseudomonas aeruginosa [23] = test: Antibacterial activity against cystic fibrosis isolate Pseudomonas aeruginosa C25 assessed as log reduction in tolerant cell in presence of berberine by broth microdilution method; format: functional; procedure, shortened: as §1
Pseudomonas aeruginosa [24] = test: Antibacterial activity against cystic fibrosis isolate Pseudomonas aeruginosa C30 assessed as log reduction in tolerant cell in presence of berberine by broth microdilution method; format: functional; procedure, shortened: as §1
Pseudomonas aeruginosa [25] = test: Antibacterial activity against clinical isolate Pseudomonas aeruginosa C54 assessed as log reduction in tolerant cell in presence of berberine by broth microdilution method; format: functional; procedure, shortened: as §1
Pseudomonas aeruginosa [26] = test: Antibacterial activity against clinical isolate Pseudomonas aeruginosa C84 assessed as log reduction in tolerant cell in presence of berberine by broth microdilution method; format: functional; procedure, shortened: as §1
Pseudomonas aeruginosa [27] = test: Antibacterial activity against cystic fibrosis isolate Pseudomonas aeruginosa NC06 assessed as reduction in tolerant cell in presence of berberine by broth microdilution method; format: functional; procedure, shortened: as §1
[28] = Inhibition of efflux pump in wild type Pseudomonas aeruginosa K767 assessed as fold reduction in CFU count in presence of tobramycin incubated for 24 hrs by ethidium bromide efflux assay relative to tobramycin alone; settings: in the assay text read “by planktonic persistence assay” for “by ethidium bromide efflux assay”
Procedure, shortened: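 Stationary-phase overnight LB cultures (37 °C) exposed to tobramycin 20xMIC alone or with berberine 80 µg/mL for 24 h at 37 °C. At 0, 7 and 24 h, aliquots PBS-washed, 10-fold serially diluted, plated on antibiotic-free CLED agar. CFU counted after 24 h at 37 °C. Biological duplicate.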

Pseudomonas aeruginosa [29] = test: Bactericidal activity against wild type Pseudomonas aeruginosa K767 assessed as increase in biofilm production at 80 ug/ml incubated overnight by crystal voilet staining based analysis relative to control; format: functional; settings: dose 80 µg/ml
Procedure, shortened: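 Biofilms grown overnight at 37 °C in flat-bottom microtiter plates in LB with or without berberine 80 µg/mL. Planktonic OD600 recorded; washed sessile phase stained 15 min with 1% crystal violet, dye taken up in 96% ethanol, OD570 read. Output is OD570/OD600. Run in triplicate.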

Pseudomonas aeruginosa [30] = test: Bactericidal activity against Pseudomonas aeruginosa K1525 mexY mutant assessed as increase in biofilm production at 80 ug/ml incubated overnight by crystal voilet staining based analysis relative to control; format: functional; settings: dose 80 µg/ml
Procedure, shortened: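 Biofilms grown overnight at 37 °C in LB with or without berberine 80 µg/mL in flat-bottom microtiter wells. Planktonic phase removed and its OD600 read. Sessile phase washed with water, stained with 1% crystal violet for 15 min, washed, solubilised in 96% ethanol and read at OD570. Values normalised as OD570/OD600. Triplicate.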

For `NC[C@H]1O[C@H](O[C@H]2[C@H](O)[C@@H](O[C@H]3O[C@H](CO)[C@@H](O)[C@H](N)[C@H]3O)[C@H](N)C[C@@H]2N)[C@H](N)C[C@@H]1O` [TOBRAMYCIN], the log(activity) (Pseudomonas aeruginosa [1]) was 4.11e+07, the Activity (Pseudomonas aeruginosa [2]) was 250000 CFU/ml and the “log(activity)” value (Pseudomonas aeruginosa [3]) was 3. The “log(activity)” value (Pseudomonas aeruginosa [4]) was 1, the Activity (Pseudomonas aeruginosa [5]) was “Active” and the Activity (Pseudomonas aeruginosa [6]) was “Active”. It also gave an MIC (Pseudomonas aeruginosa [7]) of 16 µg/mL (≈ 34.2 µM), an MIC (Pseudomonas aeruginosa [8]) of 8 µg/mL and an MIC (Pseudomonas aeruginosa [9]) of 32 µg/mL (≈ 68.4 µM). The MIC (Pseudomonas aeruginosa [10]) was 16 µg/mL, the MIC (Pseudomonas aeruginosa [11]) was 0.5 µg/mL (≈ 1.07 µM) and the MIC (Pseudomonas aeruginosa [12]) was < 0.125 µg/mL. The MIC (Pseudomonas aeruginosa [13]) was 2 µg/mL (≈ 4.28 µM), the MIC (Pseudomonas aeruginosa [14]) was 0.5 µg/mL and the MIC (Pseudomonas aeruginosa [15]) was 1 µg/mL (≈ 2.14 µM). For the same compound, the MIC (Pseudomonas aeruginosa [16]) was 0.25 µg/mL, the “fold change (FC)” value (Pseudomonas aeruginosa [17]) was 16 and the “fold change (FC)” value (Pseudomonas aeruginosa [18]) was 2. For the same compound, the “fold change (FC)” value (Pseudomonas aeruginosa [19]) was 2, the “fold change (FC)” value (Pseudomonas aeruginosa [20]) was 4 and the “fold change (FC)” value (Pseudomonas aeruginosa [21]) was 4. The “fold change (FC)” value (Pseudomonas aeruginosa [22]) was 4, the “log(activity)” value (Pseudomonas aeruginosa [23]) was 2.5 and the “log(activity)” value (Pseudomonas aeruginosa [24]) was 3. The “log(activity)” value (Pseudomonas aeruginosa [25]) was 1.5, the “log(activity)” value (Pseudomonas aeruginosa [26]) was 0.5 and the “log(activity)” value (Pseudomonas aeruginosa [27]) was 2.
With `COc1ccc2cc3[n+](cc2c1OC)CCc1cc2c(cc1-3)OCO2` [BERBERINE] the fold change (FC) [28] was 10, the Activity (Pseudomonas aeruginosa [29]) was 100% and the Activity (Pseudomonas aeruginosa [30]) was 50%.
